The record followed here is ChEMBL document CHEMBL1687818, “Mechanistic studies of the inactivation of TEM-1 and P99 by NXL104, a novel non-beta-lactam beta-lactamase inhibitor” (Antimicrob Agents Chemother, 2010).

Experiment [1] can be described thus: Inhibition of beta-lactamase TEM-1 assessed as inactivation rate constant for longer incubation time yield of enzyme by spectrophotometry.
A short description of experiment [2]: Inhibition of beta-lactamase TEM-1 assessed as inactivation rate constant by spectrophotometry. The procedure, abridged: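 Reporter-substrate method at 37°C: purified TEM-1 at 0.25 nM was added to 100 µM nitrocefin plus inhibitor at various concentrations, and hydrolysis was followed at 485 nm for 60 s. kobs was taken from the time courses, and K and k2 came from a plot of [I]/kobs against [I]. Means of at least two independent experiments.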

As for `C[C@]1(Cn2ccnn2)[C@H](C(=O)O)N2C(=O)C[C@H]2S1(=O)=O`, the Activity in experiment [1] came out at 0.02 s⁻¹.
`O=C(O)[C@H]1/C(=C/CO)O[C@@H]2CC(=O)N21`: in experiment [1], the Activity worked out at 0.03 s⁻¹.
Consider `NC(=O)[C@@H]1CC[C@@H]2CN1C(=O)N2OS(=O)(=O)O` (relative stereo), for which the Activity in experiment [2] was 0.11 s⁻¹.
